Values after ≈ are worked out from the molar mass of the structure shown.
Assays:
Vero = test: Cytotoxicity against african green monkey Vero cells by SRB assay; format: cell-based; details: Chlorocebus sabaeus
MCF7 = test: Cytotoxicity against human MCF7 cells by SRB assay; format: functional, cell-based
KB = test: Cytotoxicity against human KB cells by SRB assay; format: functional, cell-based
Plasmodium falciparum = test: Antiplasmodial activity against multidrug-resistant Plasmodium falciparum K1 assessed as [G-3H]hypoxanthine uptake after 24 hrs by scintillation counting; format: functional, organism-based; details: K1, 24 h
In short: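 Microculture radioisotope technique on the multidrug-resistant K1 strain of P. falciparum; activity reported in µg/mL.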

[1] = system: Radical scavenging activity; test: Antioxidant activity assessed as DPPH radical scavenging activity; format: functional
In short: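 DPPH radical-scavenging test run per a published method. Activity is expressed in µg/mL, and a positive control substance was included.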

NCI-H187 = test: Cytotoxicity against human NCI-H187 cells by SRB assay; format: functional, cell-based

SMILES | IC50 (Vero) [µg/mL] | IC50 (MCF7) [µg/mL] | IC50 (KB) [µg/mL] | IC50 (Plasmodium falciparum) [µg/mL] | IC50 [1] [µg/mL] | IC50 (NCI-H187) [µg/mL]
COC1=Cc2c(cc(O)c3cc(C)c(OC)cc23)C(C)(C)C1=O | 3.1 (≈ 9.92 µM) | 2.9 (≈ 9.28 µM) | 0.8 (≈ 2.56 µM) | 2.7 (≈ 8.64 µM) | 29.1 (≈ 93.2 µM) | 0.8 (≈ 2.56 µM)
COc1cc2c(cc1C)c(OC)cc1cc(C)c(=O)c(OC)cc12 | > 20 | > 5 | 4 (≈ 12.3 µM) | 3.2 (≈ 9.87 µM) | > 100 | > 5
COc1cc2c(cc1C)c(OC)cc1cc(C)c(=O)cc(OC)c12 | > 20 | > 5 | 3.9 (≈ 12 µM) | > 20 | > 100 | > 5
C[C@H]1[C@@H](O)O[C@@H]2O[C@@]3(C)CC[C@H]4[C@H](C)CC[C@@H]1[C@@]24OO3 [ARTENIMOL] |  |  |  | 0.004 (≈ 0.0141 µM) |  | 
Cc1cc(C(C)(C)C)c(O)c(C(C)(C)C)c1 [BUTYLATED HYDROXYTOLUENE] |  |  |  |  | 18.8 (≈ 85.3 µM) | 
COc1cccc2c1C(=O)c1c(O)c3c(c(O)c1C2=O)C[C@@](O)(C(=O)CO)C[C@@H]3O[C@H]1C[C@H](N)[C@H](O)[C@H](C)O1 [DOXORUBICIN] |  |  | 0.13 (≈ 0.239 µM) |  |  | 0.04 (≈ 0.0736 µM)
Cc1c2ccncc2c(C)c2c1[nH]c1ccccc12 [ELLIPTECINE] | 0.48 (≈ 1.95 µM) |  | 0.48 (≈ 1.95 µM) |  |  | 0.44 (≈ 1.79 µM)
COC1=Cc2c(cc(OC)c3cc(C)c(OC)cc23)C(C)(C)C1=O [TRIGONOSTEMONE] | > 20 | > 5 | > 5 | > 20 | > 100 | > 5
